These results are taken from ChEMBL document CHEMBL4725349, “Discovery of First-in-Class Protein Arginine Methyltransferase 5 (PRMT5) Degraders” (J Med Chem, 2020).

Data set [1] has as its target T1, von Hippel-Lindau disease tumor suppressor/Protein arginine N-methyltransferase 5 (Homo sapiens, UniProt O14744+P40337). Nature of the data set: Induction of VHL-mediated PRMT5 degradation in human MCF7 cells at 0.2 to 5 uM incubated for 6 days by Western blot analysis. The format is cell-based. The note with it: dose microM 0.2-5, time 6.0 day. Summed up: (§1)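 MCF-7 cells treated 6 d (0.2, 1 and 5 μM for initial screen, or indicated concentrations). RIPA lysates immunoblotted for PRMT5. Band intensity quantified by densitometry to derive DC50 and Dmax as mean ± SD from three independent experiments; screening blots representative of at least two.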
Target sequence in this assay (O14744 whole entry, looked up): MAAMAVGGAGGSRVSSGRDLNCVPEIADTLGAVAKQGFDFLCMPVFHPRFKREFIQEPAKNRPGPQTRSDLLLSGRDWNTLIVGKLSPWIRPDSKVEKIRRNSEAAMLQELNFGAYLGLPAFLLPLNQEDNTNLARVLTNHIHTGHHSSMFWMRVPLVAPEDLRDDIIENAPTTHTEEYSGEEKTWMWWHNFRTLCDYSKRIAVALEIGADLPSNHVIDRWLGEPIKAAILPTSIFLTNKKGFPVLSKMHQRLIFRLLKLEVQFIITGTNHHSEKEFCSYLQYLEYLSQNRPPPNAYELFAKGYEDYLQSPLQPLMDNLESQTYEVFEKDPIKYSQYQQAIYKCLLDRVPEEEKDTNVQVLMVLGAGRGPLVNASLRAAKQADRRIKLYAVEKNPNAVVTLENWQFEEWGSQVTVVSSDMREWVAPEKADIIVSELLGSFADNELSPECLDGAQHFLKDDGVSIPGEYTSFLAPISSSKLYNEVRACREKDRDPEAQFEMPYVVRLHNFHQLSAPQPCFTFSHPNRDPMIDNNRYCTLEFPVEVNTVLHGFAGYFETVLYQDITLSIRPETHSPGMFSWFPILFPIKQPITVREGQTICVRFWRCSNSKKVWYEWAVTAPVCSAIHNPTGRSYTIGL
Target sequence in this assay (P40337 whole entry, looked up): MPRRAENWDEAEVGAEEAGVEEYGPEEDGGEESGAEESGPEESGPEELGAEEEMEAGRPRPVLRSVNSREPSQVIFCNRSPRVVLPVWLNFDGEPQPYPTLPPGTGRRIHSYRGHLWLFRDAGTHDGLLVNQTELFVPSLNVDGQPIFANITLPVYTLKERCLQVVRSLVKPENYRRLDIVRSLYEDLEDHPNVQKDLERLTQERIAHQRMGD
In general terms: Immunoblotting shows a protein as a band on a membrane.

The next data set deals with A549. Nature of the data set: Antiproliferative activity against human A549 cells assessed as reduction in cell viability supplemented with fresh medium containing compound every other day for 6 days by CellTiter-Glo assay. The format is functional, cell-based. The note with it: dose microM 0.1-10, time 6.0 day. The method, boiled down: (§2)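 HeLa, A549 and A172 grown in DMEM + 10% FBS; Jurkat in RPMI 1640 + 10% FBS; all at 37 °C, 5% CO2. Cells seeded, then treated 6 d with test agent, medium plus compound renewed every other day. Viability read by CellTiter-Glo and normalized to DMSO-treated cells; mean ± SD, n = 3.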
In general terms: ATP-based viability assays read luminescence as a measure of living cells.

Data set [2] in a line: Plasma concentration in Swiss albino mouse at 150 mg/kg, ip administered as single dose measured after 12 hrs post dose by LC-MS/MS method. Format: ADME, organism-based. The method, boiled down:
(§3)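 Male Swiss albino mice received one 150 mg/kg IP dose in normal saline. Blood drawn under light isoflurane at 0.25, 0.5, 1, 2, 6 and 12 h, three mice per time point. Plasma acetonitrile-precipitated and quantified by LC-MS/MS (LLOQ 9.25 ng/mL); clinical signs observed.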

For data set [3], the target named is T1, von Hippel-Lindau disease tumor suppressor/Protein arginine N-methyltransferase 5. In words: Induction of VHL-mediated PRMT5 degradation in human MCF7 cells assessed as recovery of PRMT5 level at 5 uM incubated for 6 days followed by compound wash out and measured up to 48 hrs by Western blot analysis. The format is cell-based. The note with it: time 6.0 day. Summed up: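 Washout: MCF-7 cells treated 6 d with 5 μM, compound removed, and PRMT5 immunoblotted at 0, 12, 24 and 48 h after washout.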
Target sequence in this assay (O14744 whole entry, looked up): as the sequence (O14744 whole entry, looked up) above
Target sequence in this assay (P40337 whole entry, looked up): as the sequence (P40337 whole entry, looked up) above

The next data set concerns Jurkat. Nature of the data set: Antiproliferative activity against human Jurkat cells assessed as reduction in cell viability supplemented with fresh medium containing compound every other day for 6 days by CellTiter-Glo assay. The format is functional, cell-based. The note with it: dose microM 0.1-10, time 6.0 day. The method, boiled down:
as §2

For data set [4], the target named is T1, von Hippel-Lindau disease tumor suppressor/Protein arginine N-methyltransferase 5. Nature of the data set: Induction of VHL-mediated PRMT5 degradation in human MCF7 cells assessed as PRMT5 level at 5 uM incubated for 7 days by Western blot analysis relative to control. Format: cell-based. The note with it: time 7.0 day.
Target sequence in this assay (O14744 whole entry, looked up): as the sequence (O14744 whole entry, looked up) above
Target sequence in this assay (P40337 whole entry, looked up): as the sequence (P40337 whole entry, looked up) above
Another data set deals with A 172. In words: Antiproliferative activity against human A172 cells assessed as reduction in cell viability supplemented with fresh medium containing compound every other day for 6 days by CellTiter-Glo assay. Format: functional, cell-based. The note with it: dose microM 0.1-10, time 6.0 day. The method, boiled down: as §2
For data set [5], the target named is T1, von Hippel-Lindau disease tumor suppressor/Protein arginine N-methyltransferase 5. In words: Induction of VHL-mediated PRMT5 degradation in human MCF7 cells assessed as PRMT5 level at 5 uM incubated for 7 days in presence of VH-298 by Western blot analysis relative to control. Format: cell-based. The note with it: time 7.0 day.
Target sequence in this assay (O14744 whole entry, looked up): as the sequence (O14744 whole entry, looked up) above
Target sequence in this assay (P40337 whole entry, looked up): as the sequence (P40337 whole entry, looked up) above
Data set [6] has the same target. In words: Induction of VHL-mediated PRMT5 degradation in human MCF7 cells assessed as PRMT5 level at 5 uM incubated for 7 days in presence of proteasome inhibitor MG-132 by Western blot analysis relative to control. The note with it: time 7.0 day. The format is cell-based.
Target sequence in this assay (O14744 whole entry, looked up): as the sequence (O14744 whole entry, looked up) above
Target sequence in this assay (P40337 whole entry, looked up): as the sequence (P40337 whole entry, looked up) above
Data set [7] shares this target. Nature of the data set: Induction of VHL-mediated PRMT5 degradation in human Jurkat cells at 5 uM incubated for 6 days by Western blot analysis. Format: cell-based. The note with it: time 6.0 day. Summed up: (§4)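 HeLa, A549, A172 and Jurkat cells exposed to 5 μM for 6 d. Lysis in RIPA buffer with protease inhibitors, then SDS-PAGE, PVDF transfer and immunoblot for PRMT5 with β-actin loading control, ECL detection. Representative of two independent experiments.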
Target sequence in this assay (O14744 whole entry, looked up): as the sequence (O14744 whole entry, looked up) above
Target sequence in this assay (P40337 whole entry, looked up): as the sequence (P40337 whole entry, looked up) above

In data set [8] the target is von Hippel-Lindau disease tumor suppressor/Methylosome protein WDR77 (Homo sapiens) (UniProt Q9BQA1+P40337). Nature of the data set: Induction of VHL-mediated WDR77 degradation in human MCF7 cells at 5 uM supplemented with fresh medium containing compound every 2 days for 5 days by LC-MS based LFQ global proteomics analysis. The format is cell-based. The note with it: time 5.0 day. The method, boiled down: (§5)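 MCF-7 cells given 5 μM compound or DMSO for 5 d, with fresh medium plus compound every 48 h; two biological replicates. Lysis in 8 M urea/50 mM Tris pH 8.0, DTT reduction, iodoacetamide alkylation, overnight trypsin digestion. Peptides run on nanoLC-Q-Exactive HF-X, 130 min gradient. Label-free quantitation; fold changes tested by two-sample t test.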

The target of a further data set is PRMT5/MEP50 complex (Homo sapiens, UniProt O14744). Nature of the data set: Inhibition of human PRMT5/MEP50 assessed as reduction in methyltransferase activity using histone 4 peptide as substrate in presence of [3H]SAM incubated for 30 mins. The format is protein-complex assay. Summed up:
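Radiometric FlashPlate assay tracking transfer of the 3H-methyl group from SAM (1 μM) to biotinylated H4 (1–15) peptide by human PRMT5/MEP50 (5 nM). Compounds were preincubated with enzyme and substrate for 20 min at rt. They were tested at 10 concentrations in threefold serial dilution from 5 μM, in duplicate. IC50 is reported as mean ± SD.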

Data set [9] has as its target T1, von Hippel-Lindau disease tumor suppressor/Protein arginine N-methyltransferase 5. Nature of the data set: Induction of VHL-mediated PRMT5 degradation in human MCF7 cells assessed as PRMT5 level at 5 uM incubated for 7 days in presence of EPZ015666 by Western blot analysis relative to control. Format: cell-based. The note with it: time 7.0 day.
Data set [10] has the same target. Nature of the data set: Induction of VHL-mediated PRMT5 degradation in human MCF7 cells incubated for 6 days by Western blot analysis. Format: cell-based. The method, boiled down: as §1
Data set [11] shares this target. Nature of the data set: Induction of VHL-mediated PRMT5 degradation in human HeLa cells at 5 uM incubated for 6 days by Western blot analysis. The note with it: time 6.0 day. The format is cell-based. Summed up: as §4
For data set [12] the target is unchanged. Nature of the data set: Induction of VHL-mediated PRMT5 degradation in human A549 cells at 5 uM incubated for 6 days by Western blot analysis. The note with it: time 6.0 day. The format is cell-based. The method, boiled down: as §4
The target is the same in data set [13]. Nature of the data set: Induction of VHL-mediated PRMT5 degradation in human MCF7 cells at 5 uM supplemented with fresh medium containing compound every 2 days for 5 days by LC-MS based LFQ global proteomics analysis. The format is cell-based. The note with it: time 5.0 day. Summed up: as §5
Data set [14] has the same target. Nature of the data set: Induction of VHL-mediated PRMT5 degradation in human A172 cells at 5 uM incubated for 6 days by Western blot analysis. The format is cell-based. The note with it: A 172, time 6.0 day. The method, boiled down: as §4
The next data set has as its system HeLa. In words: Antiproliferative activity against human HeLa cells assessed as reduction in cell viability supplemented with fresh medium containing compound every other day for 6 days by CellTiter-Glo assay. The format is functional, cell-based. The note with it: dose microM 0.1-10, time 6.0 day. The method, boiled down:
as §2

The target of data set [15] is T1, von Hippel-Lindau disease tumor suppressor/Protein arginine N-methyltransferase 5. Nature of the data set: Induction of VHL-mediated PRMT5 degradation in human MCF7 cells assessed as PRMT5 level at 5 uM incubated for 7 days in presence of neddylation inhibitor MLN4924 by Western blot analysis relative to control. Format: cell-based. The note with it: time 7.0 day.

Data set [16] deals with MCF7. In words: Antiproliferative activity against human MCF7 cells incubated for 6 days by CellTiter-Glo assay. The format is functional, cell-based. The note with it: dose microM 0.1-10, time 6.0 day. Summed up: (§6)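 MCF-7 in DMEM + 10% FBS at 37 °C, 5% CO2. Cells exposed to graded concentrations for 6 d, medium with compound refreshed every other day. CellTiter-Glo luminescence, expressed as viability relative to DMSO control; mean ± SD, n = 3.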

A short description of data set [17]: Toxicity in Swiss albino mouse assessed as effect on clinical signs at 150 mg/kg, ip. The format is organism-based. The note with it: in vivo. The method, boiled down: as §3
Data set [18] in a line: Plasma concentration in Swiss albino mouse at 150 mg/kg, ip administered as single dose measured at 2 hrs post dose by LC-MS/MS method. Format: ADME, organism-based. Summed up:
as §3

Data set [19] deals with von Hippel-Lindau disease tumor suppressor/Agrin (Homo sapiens) (UniProt P40337+O00468). In words: Induction of VHL-mediated AGRN degradation in human MCF7 cells at 5 uM supplemented with fresh medium containing compound every 2 days for 5 days by LC-MS based LFQ global proteomics analysis. The format is cell-based. The note with it: time 5.0 day. Summed up: as §5
In data set [20] the target is T1, von Hippel-Lindau disease tumor suppressor/Protein arginine N-methyltransferase 5. In words: Induction of VHL-mediated PRMT5 degradation in human MCF7 cells assessed as reduction in SDMA level incubated for 6 days by Western blot analysis. The format is cell-based. The note with it: dose microM 0.1-3, time 6.0 day. Summed up:
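SDMA read-out: MCF-7 cells given 0.1, 0.3, 1 or 3.0 μM for 6 d; global symmetric dimethylarginine detected on western blot with anti-SDMA antibody.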

For data set [21] the target is unchanged. Nature of the data set: Induction of VHL-mediated PRMT5 degradation in human MCF7 cells incubated for 6 days by Western blot analysis relative to control. Format: cell-based. The note with it: time 6.0 day. Summed up: as §1
For data set [22] the target is unchanged. In words: Induction of VHL-mediated PRMT5 degradation in human MCF7 cells at 5 uM incubated for 6 days by Western blot analysis. The note with it: time 6.0 day. Format: cell-based. The method, boiled down:
as §1

Data set [23] concerns MCF7. In words: Antiproliferative activity against human MCF7 cells at 0.1 to 10 uM incubated for 6 days by CellTiter-Glo assay. Format: functional, cell-based. The note with it: dose microM 0.1-10, time 6.0 day. The method, boiled down:
as §6

Calls of active or inactive are those of the source. The rule behind the calls is not given here.

For orientation: IC50 means the concentration that gives 50% inhibition. What is called DC50 is the concentration giving 50% degradation. A higher DC50 goes with degradation only at high concentration. In general, Emax refers to the greatest response seen or fitted, relative to the assay's reference.

Chain of PRMT5/MEP50 complex (O14744 whole entry): as the sequence (O14744 whole entry, looked up) above
Chain of PRMT5/MEP50 complex (Q9BQA1 whole entry, further chain): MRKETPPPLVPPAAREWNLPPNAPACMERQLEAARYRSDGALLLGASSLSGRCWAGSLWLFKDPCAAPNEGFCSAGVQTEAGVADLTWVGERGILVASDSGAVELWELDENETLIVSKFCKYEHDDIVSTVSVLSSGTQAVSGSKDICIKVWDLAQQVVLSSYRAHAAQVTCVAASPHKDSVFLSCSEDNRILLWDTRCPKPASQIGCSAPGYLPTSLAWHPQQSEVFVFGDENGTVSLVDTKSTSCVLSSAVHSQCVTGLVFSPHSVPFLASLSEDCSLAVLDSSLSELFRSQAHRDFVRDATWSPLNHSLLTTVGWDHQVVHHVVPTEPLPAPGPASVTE
Chain of von Hippel-Lindau disease tumor suppressor/Methylosome protein WDR77 (Homo sapiens) (P40337 whole entry, looked up): as the sequence (P40337 whole entry, looked up) above
Chain of von Hippel-Lindau disease tumor suppressor/Methylosome protein WDR77 (Homo sapiens) (Q9BQA1 whole entry, looked up): as the sequence (Q9BQA1 whole entry, further chain) above
Chain of von Hippel-Lindau disease tumor suppressor/Agrin (Homo sapiens) (O00468 whole entry, looked up): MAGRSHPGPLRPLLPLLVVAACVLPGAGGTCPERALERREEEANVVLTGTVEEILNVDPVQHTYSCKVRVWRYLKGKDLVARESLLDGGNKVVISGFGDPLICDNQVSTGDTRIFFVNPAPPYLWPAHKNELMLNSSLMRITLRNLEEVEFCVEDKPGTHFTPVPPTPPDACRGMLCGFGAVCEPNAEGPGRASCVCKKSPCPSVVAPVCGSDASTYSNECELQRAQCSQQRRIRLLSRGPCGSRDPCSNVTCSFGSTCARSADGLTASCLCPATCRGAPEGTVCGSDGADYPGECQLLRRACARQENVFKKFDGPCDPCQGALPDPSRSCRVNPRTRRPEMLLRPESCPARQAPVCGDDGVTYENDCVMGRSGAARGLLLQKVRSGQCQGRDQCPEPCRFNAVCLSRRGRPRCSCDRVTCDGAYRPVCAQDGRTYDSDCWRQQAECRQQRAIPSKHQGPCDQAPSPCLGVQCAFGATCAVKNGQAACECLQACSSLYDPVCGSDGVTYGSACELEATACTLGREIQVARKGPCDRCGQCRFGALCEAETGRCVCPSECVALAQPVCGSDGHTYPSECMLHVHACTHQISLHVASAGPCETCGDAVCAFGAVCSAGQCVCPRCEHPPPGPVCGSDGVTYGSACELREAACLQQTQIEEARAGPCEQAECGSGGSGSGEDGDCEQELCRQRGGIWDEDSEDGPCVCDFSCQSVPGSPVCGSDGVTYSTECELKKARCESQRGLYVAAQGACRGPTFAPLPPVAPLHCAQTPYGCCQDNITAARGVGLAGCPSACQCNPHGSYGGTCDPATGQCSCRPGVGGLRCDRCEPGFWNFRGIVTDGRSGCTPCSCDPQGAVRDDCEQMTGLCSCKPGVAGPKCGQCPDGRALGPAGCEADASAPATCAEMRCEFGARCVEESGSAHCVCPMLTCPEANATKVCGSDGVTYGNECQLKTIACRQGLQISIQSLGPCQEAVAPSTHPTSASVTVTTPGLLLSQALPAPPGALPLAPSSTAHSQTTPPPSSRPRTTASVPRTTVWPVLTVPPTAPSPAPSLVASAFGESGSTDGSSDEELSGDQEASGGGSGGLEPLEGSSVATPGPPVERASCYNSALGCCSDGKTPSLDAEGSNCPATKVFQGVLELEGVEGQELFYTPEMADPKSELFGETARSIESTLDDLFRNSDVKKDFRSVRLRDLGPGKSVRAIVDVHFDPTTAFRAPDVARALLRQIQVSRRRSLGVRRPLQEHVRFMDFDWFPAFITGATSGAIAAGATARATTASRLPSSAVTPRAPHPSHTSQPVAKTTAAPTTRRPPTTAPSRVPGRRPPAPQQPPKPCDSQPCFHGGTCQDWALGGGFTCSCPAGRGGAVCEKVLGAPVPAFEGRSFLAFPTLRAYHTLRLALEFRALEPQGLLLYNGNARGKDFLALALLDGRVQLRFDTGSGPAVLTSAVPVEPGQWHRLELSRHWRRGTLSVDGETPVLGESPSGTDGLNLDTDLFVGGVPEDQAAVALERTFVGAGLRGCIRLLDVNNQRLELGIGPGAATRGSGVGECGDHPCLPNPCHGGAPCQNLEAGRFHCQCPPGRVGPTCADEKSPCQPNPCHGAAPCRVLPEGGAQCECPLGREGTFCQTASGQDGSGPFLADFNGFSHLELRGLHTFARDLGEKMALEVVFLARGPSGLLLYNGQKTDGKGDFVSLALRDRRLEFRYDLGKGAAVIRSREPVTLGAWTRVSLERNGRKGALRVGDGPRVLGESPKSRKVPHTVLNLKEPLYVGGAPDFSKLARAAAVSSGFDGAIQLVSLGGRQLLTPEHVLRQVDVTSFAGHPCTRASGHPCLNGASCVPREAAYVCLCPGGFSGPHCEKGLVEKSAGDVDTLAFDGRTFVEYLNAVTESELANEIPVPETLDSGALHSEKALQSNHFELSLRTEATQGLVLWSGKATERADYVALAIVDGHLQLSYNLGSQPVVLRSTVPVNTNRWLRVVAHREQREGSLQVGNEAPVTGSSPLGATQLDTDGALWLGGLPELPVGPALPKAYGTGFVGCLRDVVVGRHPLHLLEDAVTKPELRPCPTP
Chain of von Hippel-Lindau disease tumor suppressor/Agrin (Homo sapiens) (P40337 whole entry, looked up): as the sequence (P40337 whole entry, looked up) above

Regarding `Cc1ncsc1-c1ccc(CNC(=O)[C@@H]2C[C@@H](O)CN2C(=O)[C@@H](NC(=O)CCCCCCCCCC(=O)N2CC(Nc3cc(C(=O)NC[C@H](O)CN4CCc5ccccc5C4)ncn3)C2)C(C)(C)C)cc1`, in [1], the result was inactive.

Turning to `Cc1ncsc1-c1ccc(CNC(=O)[C@@H]2C[C@@H](O)CN2C(=O)[C@@H](NC(=O)CCOCCOCCOCCC(=O)N2CC(Nc3cc(C(=O)NC[C@H](O)CN4CCc5ccccc5C4)ncn3)C2)C(C)(C)C)cc1`, in data set [1], the outcome was inactive.

For `Cc1ncsc1-c1ccc([C@H](C)NC(=O)[C@@H]2C[C@@H](O)CN2C(=O)[C@@H](NC(=O)COCCOCCOCCOCCOCC(=O)N2CC(Nc3cc(C(=O)NC[C@H](O)CN4CCc5ccccc5C4)ncn3)C2)C(C)(C)C)cc1`, the Activity entry (in the data set with A549; in the data set on Jurkat; in the data set with A 172; in data set [10] (time 6.0 day); in the data set with HeLa; in the data set on MCF7 [16]) was “Dose-dependent effect” in each case. Besides, the Activity entry in data set [17] was “Non-Toxic”; in [20], “Dose-dependent effect”. The molecule also registered a concentration at 12 h in [2] of over 0.1 µM. Besides, the outcome in data set [3], in data set [7], in [8], in data set [11], in data set [12] and in data set [13] was Active. The result in [14] and in data set [19] was Active. Besides, the fold change (FC) in [4] is 0.32; in [5], 0.53; in [6] it was 0.51; in [9], 0.61; in data set [15] it was 0.59. On PRMT5/MEP50 complex, the IC50 is 18 nM. Moreover, it took 1100 nM to reach half-maximal degradation in [10] (DC50). Besides, the concentration at 2 h in [18] turned out to be 14 µM. The same molecule showed an Emax in data set [21] of 74%.

Turning to `Cc1ncsc1-c1ccc([C@H](C)NC(=O)[C@H]2C[C@H](O)CN2C(=O)[C@@H](NC(=O)COCCOCCOCCOCCOCC(=O)N2CC(Nc3cc(C(=O)NC[C@H](O)CN4CCc5ccccc5C4)ncn3)C2)C(C)(C)C)cc1`, at PRMT5/MEP50 complex, the IC50 was found to be 12 nM. Further, the outcome (in data set [22]; in the data set with MCF7 [23]) was inactive.
